From ChEMBL document CHEMBL3861988, “Discovery of Selective Inhibitors Targeting Acetylcholinesterase 1 from Disease-Transmitting Mosquitoes” (J Med Chem, 2016)

Key:
[1] = target: Acetylcholinesterase (Anopheles gambiae) (UniProt Q869C3); experiment: Inhibition of Anopheles gambiae recombinant AChE1 expressed in baculovirus infected insect Sf9 cells at 50 uM using acetylthiocholine iodide as substrate measured over 60 secs by Ellman assay relative to control
How it was run: (§1)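 Single-concentration HTS with secreted, non-purified Sf-9-expressed mosquito AChE1 in growth medium. Assay in 0.1 M phosphate buffer pH 7.4 with 0.2 mM DTNB and 1 mM acetylthiocholine iodide. Compounds were tested at a final 50 µM from DMSO stocks. The A412 slope was read over 60 s. Activity was expressed relative to the mean of eight uninhibited control wells per plate.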

[2] = Inhibition of Aedes aegypti recombinant AChE1 expressed in baculovirus infected insect Sf9 cells at 50 uM using acetylthiocholine iodide as substrate measured over 60 secs by Ellman assay relative to control; how it was run: as §1
[3] = target: Acetylcholinesterase (Homo sapiens, UniProt P22303); experiment: Inhibition of human recombinant AChE using acetylthiocholine iodide as substrate measured over 60 secs by Ellman assay
How it was run: (§2)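 Dose-response Ellman assay on recombinant enzyme in 0.1 M phosphate pH 7.4 with 0.2 mM DTNB and 1 mM acetylthiocholine iodide. At least eight inhibitor concentrations were used, up to 1 mM, diluted from 100 mM DMSO stocks. Run manually at 30 °C with A412 read over 60 s. Activity is relative to uninhibited wells. IC50 was obtained by non-linear log[inhibitor] fitting from 2 replicates.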

[4] = target: Acetylcholinesterase (Anopheles gambiae, UniProt Q869C3); experiment: Inhibition of Anopheles gambiae recombinant AChE1 expressed in baculovirus infected insect Sf9 cells using acetylthiocholine iodide as substrate measured over 60 secs by Ellman assay; how it was run: as §2
[5] = Inhibition of Aedes aegypti recombinant AChE1 expressed in baculovirus infected insect Sf9 cells using acetylthiocholine iodide as substrate measured over 60 secs by Ellman assay; how it was run: as §2
[6] = target: Acetylcholinesterase (Anopheles gambiae, UniProt Q869C3, G122S); experiment: Inhibition of Anopheles gambiae recombinant AChE1 G122S mutant using acetylthiocholine iodide as substrate by Ellman assay; how it was run: as §2
[7] = target: T1, Acetylcholinesterase (Mus musculus, UniProt P21836); experiment: Inhibition of mouse recombinant AChE using acetylthiocholine iodide as substrate measured over 60 secs by Ellman assay
T1 sequence (P21836 whole entry): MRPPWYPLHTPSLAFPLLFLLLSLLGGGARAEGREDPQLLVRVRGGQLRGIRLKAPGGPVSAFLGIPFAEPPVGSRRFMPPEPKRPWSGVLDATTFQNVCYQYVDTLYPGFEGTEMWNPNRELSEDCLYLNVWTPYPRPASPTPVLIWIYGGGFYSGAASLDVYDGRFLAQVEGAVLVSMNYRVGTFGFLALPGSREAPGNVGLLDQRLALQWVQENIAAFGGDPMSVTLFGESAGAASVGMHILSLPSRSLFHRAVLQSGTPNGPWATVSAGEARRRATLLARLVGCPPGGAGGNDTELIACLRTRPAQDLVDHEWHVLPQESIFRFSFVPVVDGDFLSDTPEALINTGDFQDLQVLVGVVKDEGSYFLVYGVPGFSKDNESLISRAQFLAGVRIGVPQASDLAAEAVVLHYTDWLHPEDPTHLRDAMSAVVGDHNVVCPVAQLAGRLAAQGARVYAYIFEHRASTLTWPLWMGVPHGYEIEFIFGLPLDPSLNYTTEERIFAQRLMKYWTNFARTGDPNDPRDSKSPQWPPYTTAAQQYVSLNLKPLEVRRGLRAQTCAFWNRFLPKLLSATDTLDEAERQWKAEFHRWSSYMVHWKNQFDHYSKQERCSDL

[8] = Selectivity ratio of IC50 for human recombinant AChE to IC50 for Aedes aegypti recombinant AChE1
[9] = Selectivity ratio of IC50 for human recombinant AChE to IC50 for Anopheles gambiae recombinant AChE1

Compound | inhibition [1] [%] | inhibition [2] [%] | IC50 [3] [µM] | IC50 [4] [µM] | IC50 [5] [µM] | IC50 [6] [µM] | IC50 [7] [µM] | Ratio IC50 [8] | Ratio IC50 [9]
Fc1ccccc1COc1ccccc1CNCCN1CCOCC1 | 23 | 38 | > 500 | > 500 | > 500 | – | – | – | –
CCN1CCN(C2CCN(C(=O)COc3ccc(-c4ccccc4)cc3)CC2)CC1 | 92 | 76 | 31 | 0.21 | 0.22 | 1.3 | 18 | – | –
O=C(COc1ccc(Cl)cc1Cl)Nc1ccc(CN2CCCCC2)cc1 | 93 | 91 | – | 0.26 | 0.44 | 1.2 | – | – | –
O=C(COc1ccccc1)N1CCN(C2CCN(Cc3ccccc3)CC2)CC1 | 24 | 18 | 43 | 21 | 19 | – | – | 2 | 2
CCOc1ccc(-n2c(SCc3nc(-c4ccccc4C)no3)nnc2-c2ccccc2)cc1 | 63 | 1 | > 1000 | > 1000 | > 1000 | – | – | – | –
c1ccc(COc2ccc(CN3CCc4ccccc4C3)cc2)cc1 | 41 | 80 | > 200 | 2.9 | – | – | – | > 67 | > 67
O=S(=O)(NCCSc1nnc(-c2ccco2)n1-c1ccccc1)c1ccccc1 | 76 | 82 | > 1000 | > 1000 | > 1000 | – | – | – | –
O=C(c1ccccc1F)N1CCN(C2CCN(Cc3ccccc3)CC2)CC1 | 32 | 33 | > 200 | 17 | 12 | – | – | > 12 | > 12
COc1ccc(CN2CC=C(c3ccc(F)cc3)CC2)cc1OCc1ccccc1 | 86 | 90 | > 200 | > 100 | > 100 | – | – | – | –
CCSc1nc2sc3c(c2c(=O)n1-c1ccccc1)CCN(Cc1ccccc1)C3 | 94 | 93 | 5.1 | 8.3 | 8.8 | – | – | 0.6 | 0.6
